pIC50: −log10 of the molar value. “And” between values parts separate entries of the source, which are not always exact repeats. Identical values can stand only once.
Legend:
[1] = biological target: T1, Melanin-concentrating hormone receptor 1 (Homo sapiens, UniProt Q99705); test: Inhibition of melanin concentrating hormone receptor 1 mediated [Ca2+] release in IMR-32 cells in Ca+2 release cell assay; assay type: functional, cell-based
[2] = biological target: T1, Melanin-concentrating hormone receptor 1; test: Inhibitory concentration aganist melanin concentrating hormone receptor 1 expressed in IMR-32 cells using [125I]MCH; assay type: cell-based
[3] = Brain area under concentration curve after oral administration in diet-induced obese mouse at a dose of 10 mg/kg for 0-24 hr period, n=3; assay type: ADME, organism-based; design: time < 24 hr, dose 10 mg/kg, route oral; conditions: in vivo
Procedure, shortened: (§1)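 Diet-induced obese mice were given a single oral dose of 10 mg/kg. Plasma and brain were sampled over 24 h. […] Values are mean ± SEM, n = 3.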

[4] = Plasma area under concentration curve after oral administration in diet-induced obese mouse at a dose of 10 mg/kg for 0-24 hr period,n=3; assay type: ADME, organism-based; design: time < 24 hr, dose 10 mg/kg, route oral; procedure, shortened: as §1
[5] = Maximum concentration in diet-induced obese mouse brain at 10 mg/kg oral administration; n=3; assay type: ADME, organism-based; design: dose 10 mg/kg, route oral; procedure, shortened: as §1
[6] = Concentration in diet-induced obese mouse brain 12 h after 10 mg/kg oral administration; assay type: ADME, organism-based; design: dose 10 mg/kg, route oral; conditions: read-out: C12h; procedure, shortened: as §1
[7] = Plasma concentration at the end of the first infusion in dog cardiovascular assay; value is in between 1.36-1.43; assay type: ADME, Canis lupus familiaris; conditions: iv
[8] = Plasma concentration at the end of the first infusion in dog cardiovascular assay; value is in between 2.75-2.93; assay type: ADME, Canis lupus familiaris; conditions: iv
[9] = Brain area under concentration curve after peroral administration in lean mouse at a dose of 10 mg/kg; assay type: ADME, organism-based; design: dose 10 mg/kg, route oral; conditions: in vivo, po
[10] = Plasma area concentration under curve after peroral administration in lean mouse at a dose of 10 mg/kg; assay type: ADME, organism-based; design: dose 10 mg/kg, route oral; conditions: po
Procedure, shortened: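 Single oral dose of 10 mg/kg given to lean mice. Plasma exposure is expressed as AUC, and brain AUC was measured alongside it. Interanimal variability was below 25% for all values.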

[11] = Half-life after oral administration; assay type: ADME, organism-based, Canis lupus familiaris; conditions: dog, in vivo
[12] = Half-life after iv administration at a dose 2.5 mg/kg; assay type: ADME, organism-based, Canis lupus familiaris; design: dose 2.5 mg/kg, route intravenous; conditions: dog, in vivo
Procedure, shortened: (§2)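 Male beagle dogs received a single intravenous bolus of 2.5 mg/kg. Plasma was sampled to derive half-life, Cmax, plasma clearance and AUC0-∞. Values are mean ± SEM.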

[13] = biological target: Adrenergic receptor alpha-1 (Homo sapiens) (UniProt P35348+P25100+P35368); test: Non-selective inhibition against adrenergic-alpha-1 receptor at 10 uM; assay type: protein assay
[14] = biological target: Dopamine receptor (Homo sapiens) (UniProt P14416+P35462+P21918+P21917+P21728); test: Non-selective inhibition against dopamine receptor at 10 uM; assay type: protein assay
[15] = Bioavailability after oral administration; assay type: ADME, organism-based, Canis lupus familiaris; conditions: dog, in vivo, read-out: Activity
[16] = Drug concentration in brain 1 hr after final dose of 10 mg/kg, administered orally; assay type: ADME, organism-based; design: dose 10 mg/kg, route oral; conditions: mouse, po, read-out: Activity
Procedure, shortened: (§3)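 Diet-induced obese mice were dosed orally at 10 or 30 mg/kg b.i.d. for 13 days. Body weight was expressed as % change from vehicle controls. Plasma (μg/mL) and brain (μg/g) drug levels were measured 1 h after the final dose. Values are mean ± SEM, n = 3.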

[17] = Drug concentration in plasma 1 hr after final dose of 10 mg/kg administered orally; assay type: ADME, organism-based; design: dose 10 mg/kg, route oral; conditions: mouse, po, read-out: Activity; procedure, shortened: as §3
[18] = Drug concentration in plasma 1 hr after final dose of 30 mg/kg administered orally; assay type: ADME, organism-based; design: dose 30 mg/kg, route oral; conditions: mouse, po, read-out: Activity; procedure, shortened: as §3
[19] = Plasma concentration after intravenous infusion at a dose of 8 mg/kg/30 min; assay type: ADME, organism-based, Canis lupus familiaris; design: route intravenous; conditions: dog, read-out: Activity
[20] = Plasma concentration after intravenous infusion at a dose of 26 mg/kg/30 min; assay type: ADME, organism-based, Canis lupus familiaris; design: route intravenous; conditions: dog, read-out: Activity
[21] = Plasma concentration after intravenous infusion at a dose of 80 mg/kg measured after approximately 12 min; assay type: ADME, organism-based, Canis lupus familiaris; design: dose 80 mg/kg, route intravenous; conditions: dog, read-out: Activity
[22] = Plasma area under curve after oafter iv administration at a dose 2.5 mg/kg; assay type: ADME, organism-based, Canis lupus familiaris; design: dose 2.5 mg/kg, route intravenous; conditions: dog, in vivo; procedure, shortened: as §2
[23] = biological target: Voltage-gated inwardly rectifying potassium channel KCNH2 (Homo sapiens, UniProt Q12809); test: Inhibition of human potassium channel HERG
Voltage-gated inwardly rectifying potassium channel KCNH2, sequence (Q12809 whole entry): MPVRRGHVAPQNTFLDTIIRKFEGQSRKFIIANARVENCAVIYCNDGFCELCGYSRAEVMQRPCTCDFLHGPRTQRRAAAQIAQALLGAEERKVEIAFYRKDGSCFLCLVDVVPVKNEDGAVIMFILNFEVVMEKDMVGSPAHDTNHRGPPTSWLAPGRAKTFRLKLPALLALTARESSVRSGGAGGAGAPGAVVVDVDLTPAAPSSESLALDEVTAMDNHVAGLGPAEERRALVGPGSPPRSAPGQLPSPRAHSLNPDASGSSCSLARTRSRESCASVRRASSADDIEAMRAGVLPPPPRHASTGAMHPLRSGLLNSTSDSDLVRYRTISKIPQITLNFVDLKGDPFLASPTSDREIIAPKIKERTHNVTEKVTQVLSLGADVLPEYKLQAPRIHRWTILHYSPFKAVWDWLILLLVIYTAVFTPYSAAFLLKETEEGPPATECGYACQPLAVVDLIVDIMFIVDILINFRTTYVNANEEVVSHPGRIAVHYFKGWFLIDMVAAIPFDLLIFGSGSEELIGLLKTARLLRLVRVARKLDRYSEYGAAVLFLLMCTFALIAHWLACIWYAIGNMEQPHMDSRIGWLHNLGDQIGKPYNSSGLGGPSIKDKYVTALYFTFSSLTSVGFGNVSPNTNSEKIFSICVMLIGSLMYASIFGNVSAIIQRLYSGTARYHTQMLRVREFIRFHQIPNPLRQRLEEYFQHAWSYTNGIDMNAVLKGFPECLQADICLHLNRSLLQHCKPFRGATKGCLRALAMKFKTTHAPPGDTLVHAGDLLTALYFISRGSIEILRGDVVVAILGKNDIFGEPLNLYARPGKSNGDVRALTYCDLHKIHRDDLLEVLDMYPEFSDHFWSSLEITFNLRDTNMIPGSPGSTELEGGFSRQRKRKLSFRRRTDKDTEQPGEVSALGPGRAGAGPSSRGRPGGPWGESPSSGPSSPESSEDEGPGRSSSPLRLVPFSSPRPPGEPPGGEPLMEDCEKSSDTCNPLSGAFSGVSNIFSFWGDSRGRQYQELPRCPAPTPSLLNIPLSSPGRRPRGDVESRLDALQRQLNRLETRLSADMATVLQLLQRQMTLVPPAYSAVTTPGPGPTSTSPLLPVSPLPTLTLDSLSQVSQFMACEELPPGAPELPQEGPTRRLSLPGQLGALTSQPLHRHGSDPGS

[24] = Plasma clearance after iv administration at a dose 2.5 mg/kg; assay type: ADME, organism-based, Canis lupus familiaris; design: dose 2.5 mg/kg, route intravenous; conditions: dog, read-out: Clp (converted); procedure, shortened: as §2
[25] = Peak plasma concentration after oral administration; assay type: ADME, organism-based, Canis lupus familiaris; design: route oral; conditions: dog
[26] = Peak plasma concentration after iv administration at a dose 2.5 mg/kg; assay type: ADME, organism-based, Canis lupus familiaris; design: dose 2.5 mg/kg, route intravenous; conditions: dog; procedure, shortened: as §2
Mus musculus [27] = test: Drug concentration in brain 1 hr after final dose of 10 mg/kg, administered orally; conditions: po
Mus musculus [28] = test: Percent change in body weight after oral administration at a dose of 10 mg/kg b.i.d. as compare to vehicle (1% Tween-80 in water) observed for 13 days
Mus musculus [29] = test: Percent change in body weight after oral administration at a dose of 30 mg/kg b.i.d. as compare to vehicle (1% Tween-80 in water) observed for 13 days
Mus musculus [30] = test: Percent change in body weight after oral administration at a dose of 30 mg/kg b.i.d. as compare to vehicle (1% Tween-80 in water) observed for 28 days
Mus musculus [31] = test: Percent change in body weight after oral administration at a dose of 10 mg/kg b.i.d. as compare to vehicle (1% Tween-80 in water) observed for 28 days
[32] = Plasma area under concentration curve after peroral administration in lean mouse at a dose of 10 mg/kg; assay type: ADME, organism-based; design: dose 10 mg/kg, route oral; conditions: po

T1 sequence (Q99705 whole entry): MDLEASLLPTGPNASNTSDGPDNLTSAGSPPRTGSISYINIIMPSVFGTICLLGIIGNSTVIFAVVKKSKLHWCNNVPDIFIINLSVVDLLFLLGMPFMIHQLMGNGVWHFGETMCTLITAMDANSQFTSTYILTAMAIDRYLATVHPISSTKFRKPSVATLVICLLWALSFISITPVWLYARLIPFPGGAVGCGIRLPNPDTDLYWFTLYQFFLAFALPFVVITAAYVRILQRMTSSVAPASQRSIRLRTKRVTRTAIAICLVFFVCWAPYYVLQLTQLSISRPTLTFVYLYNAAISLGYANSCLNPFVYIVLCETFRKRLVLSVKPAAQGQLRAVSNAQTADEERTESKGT

`O=c1cc(NC2CCN(C/C=C/c3ccccc3)CC2)c2ccccc2o1` showed a pIC50 [1] of 5.98 and a pIC50 [2] of 6.72.

With `O=c1cc(NC2CCN(Cc3ccc4c(c3)OC(F)(F)O4)CC2)c2cc(Cl)ccc2o1` the pIC50 [1] was 6.24 and the pIC50 [2] was 7.72.

In the case of `O=c1cc(NC2CCN(Cc3ccc4[nH]ccc4c3)CC2)c2cc(Cl)ccc2o1`, the pIC50 [1] was 7.20, the AUC [3] was 1.18 µg·h/g and the AUC at 24 h [4] was 2870 ng·h/mL. The Cmax [5] was 182 ng/g, the pIC50 [2] was 8.15 and the concentration at 12 h [6] was 18 ng/g.

`CC(C)(C)c1ccc(CN2CCC(/N=c3\cc(O)oc4ccc(Cl)cc34)CC2)cc1` gave a pIC50 [1] of under 5.00.

In the case of `O=c1cc(NC2CCN(Cc3ccc4ncoc4c3)CC2)c2cc(Cl)ccc2o1`, the pIC50 [1] was 6.34 and the pIC50 [2] was 7.12.

Work on `COc1ccc2oc(O)c/c(=N\C3CCN(Cc4ccc5c(c4)OCO5)CC3)c2c1` yielded a pIC50 [1] of 7.96, an Activity [7] of 2.84 µg/mL and an Activity [8] of 2.84 µg/mL.

In the case of `O=c1cc(NC2CCN(Cc3ccc4ccccc4c3)CC2)c2cc(Cl)ccc2o1`, the pIC50 [1] was 7.04 and the pIC50 [2] was 7.68.

With `O=c1cc(NC2CCN(Cc3ccc4ocnc4c3)CC2)c2cc(Cl)ccc2o1` the pIC50 [1] was 6.79, the AUC [3] was 0 µg·h/g and the pIC50 [2] was 8.52.

In the case of `O=c1cc(NC2CCN(C/C=C/c3ccccc3)CC2)c2cc(Cl)ccc2o1`, the pIC50 [1] was 6.68, the AUC [9] was 2.6 µg·h/g and the AUC [10] was 1920 ng·h/mL. It also gave a pIC50 [2] of 8.05.

In the case of `O=c1cc(NC2CCN(Cc3ccc4c(c3)CCO4)CC2)c2cc(Cl)ccc2o1`, the pIC50 [1] was 7.39, the AUC [3] was 0.449 µg·h/g and the AUC at 24 h [4] was 621 ng·h/mL. For the same molecule, the Cmax [5] was 294 ng/g and the pIC50 [2] was 7.57.

In the case of `O=c1cc(NC2CCN(Cc3ccc4sccc4c3)CC2)c2cc(Cl)ccc2o1`, the pIC50 [1] was 6.72 and the pIC50 [2] was 8.22.

`Cn1ccc2ccc(CN3CCC(/N=c4\cc(O)oc5ccc(Cl)cc45)CC3)cc21` gave a pIC50 [1] of 6.79 and a pIC50 [2] of 7.22.

With `O=c1cc(NC2CCN(Cc3ccc4c(c3)OCO4)CC2)c2cc(Cl)ccc2o1` the pIC50 [1] was 7.55, the AUC at 24 h [4] was 6350 ng·h/mL and the Cmax [5] was 454 ng/g. The half-life [11] was 4.4 h, the half-life [12] was 3.9 h and the pIC50 [2] was 8.70. The inhibition [13] was 75% and 69%, the inhibition [14] was 60% and the bioavailability [15] was 48%. For the same molecule, the concentration at 1 h [16] was 2210 ng/g, the concentration at 1 h [17] was 2000 ng/mL and the concentration at 1 h [18] was 6010 ng/mL. It also gave a concentration at 0.5 h [19] of 3330 ng/mL, a concentration at 0.5 h [20] of 11800 ng/mL and a concentration at 0.2 h [21] of 19900 ng/mL. The AUC [22] was 2660 ng·h/mL, the pIC50 [23] was 5.65 and the clearance [24] was 15.8 mL/min/kg. It also gave a concentration at 12 h [6] of 175 ng/g, a Cmax [25] of 200 ng/mL and a Cmax [26] of 1600 ng/mL. The concentration at 1 h (Mus musculus [27]) was 6460 ng/g, the “% change” value (Mus musculus [28]) was -6.9% and the “% change” value (Mus musculus [29]) was -18.2%. The “% change” value (Mus musculus [30]) was -31% and the “% change” value (Mus musculus [31]) was -16%.

With `COc1ccc2oc(O)c/c(=N\C3CCN(C/C=C/c4ccccc4)CC3)c2c1` the pIC50 [1] was 7.36, the AUC [9] was 0.43 µg·h/g and the AUC [32] was 980 ng·h/mL. It also gave a pIC50 [2] of 8.40.

`O=c1cc(NC2CCN(Cc3ccc4cc[nH]c4c3)CC2)c2cc(Cl)ccc2o1` showed a pIC50 [1] of 7.55 and a pIC50 [2] of 7.62.

Reference: ChEMBL document CHEMBL1141081, “Discovery and characterization of aminopiperidinecoumarin melanin concentrating hormone receptor 1 antagonists” (J Med Chem, 2005)
